Assay outcomes: PubChem BioAssay, The Scripps Research Institute Molecular Screening Center
This is a sample that favours compounds with a hit; in the whole collection about 1.9% have one here.
CHRM4 antagonist = human M4 muscarinic receptor antagonists, primary screen, CHO cells, Fluo-8 calcium fluorescence; Muscarinic acetylcholine receptor M4 (Homo sapiens), P08173; CHO-hM4 cells, ACh EC80; inhibition, % at 3 µM; 360,000 compounds, 0.73% hits;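 active = inhibition above its plate's cutoff, the mean inhibition of sample wells plus 3 SD, cut at about 27% in these data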;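 also: 0% = acetylcholine EC80 with DMSO and 100% = DMSO without agonist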
Target sequence (P08173 whole entry, looked up): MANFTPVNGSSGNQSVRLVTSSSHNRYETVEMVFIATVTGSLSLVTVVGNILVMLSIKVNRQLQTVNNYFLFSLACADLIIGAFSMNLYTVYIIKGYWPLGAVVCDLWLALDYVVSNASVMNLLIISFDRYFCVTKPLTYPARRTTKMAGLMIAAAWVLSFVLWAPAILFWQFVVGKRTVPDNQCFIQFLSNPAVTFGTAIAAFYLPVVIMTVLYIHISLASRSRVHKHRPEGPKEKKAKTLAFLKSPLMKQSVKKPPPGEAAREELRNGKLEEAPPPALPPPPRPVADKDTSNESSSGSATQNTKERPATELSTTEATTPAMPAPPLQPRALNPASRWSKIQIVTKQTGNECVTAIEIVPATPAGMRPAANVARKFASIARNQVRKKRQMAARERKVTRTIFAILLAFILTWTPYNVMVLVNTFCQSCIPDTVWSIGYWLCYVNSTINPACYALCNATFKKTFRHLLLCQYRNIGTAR
CHRM5 antagonist = human M5 muscarinic receptor antagonists, primary screen, CHO cells, Fluo-8 calcium fluorescence; CHO-hM5 cells, ACh EC80; inhibition, % at 3 µM; 360,000 compounds, 0.59% hits; AID 624040, 2012;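 active = inhibition above a per-plate cutoff, the mean of that plate's test compounds plus 3 SD, cut at about 27% in these data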;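 also: 0% = acetylcholine EC80 with DMSO and 100% = DMSO without agonist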
CHRM5 agonist = human M5 muscarinic receptor agonists, primary screen, CHO-K1 cells, Fluo-8 calcium fluorescence. activation, % at 3 µM. CHO-K1 hM5 cells; 0% DMSO wells, 100% maximal acetylcholine response. Muscarinic acetylcholine receptor M5 (Homo sapiens), P08912. 360,000 compounds, 0.19% hits. AID 624037, 2012;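 active = activation above the run's mean over test compounds plus 3 SD, cut at about 23% in these data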;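 also: signal is peak over basal fluorescence ratio across the kinetic read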
CHRM5 PAM = human M5 muscarinic receptor positive allosteric modulators, primary screen, CHO-K1 cells, Fluo-8 calcium fluorescence; AID 624038, 2012; Muscarinic acetylcholine receptor M5 (Homo sapiens), P08912; 360,000 compounds, 0.3% hits; activation, % at 3 µM; CHO-K1 hM5, ACh EC20 PAM; 0% = ACh EC20, 100% = ACh EC100;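 active = activation above the run cutoff, the mean activation of all test compounds plus 3 SD, cut at about 18% in these data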
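Measured by: Fluo-8 calcium fluorescence; material: human M5 receptor in CHO-K1 cells; schedule: Post-acetylcholine fluorescence recording 140 s; benchmarks: low control EC20 acetylcholine (0%), high control EC100 acetylcholine (100%); read-out: Max/basal fluorescence ratio as % of EC20–EC100 ACh window; compound: single dose, 3 µM nominal final test concentration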
CHRM4 agonist = human M4 muscarinic receptor agonists, primary screen, CHO-K1 cells, Fluo-8 calcium fluorescence | Muscarinic acetylcholine receptor M4 (Homo sapiens), P08173 | CHO-K1 hM4/Gqi5; vehicle 0%, full acetylcholine response 100% | activation, % at 3 µM | 360,000 compounds, 0.14% hits;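 active = activation above the run mean over all test wells plus 3 SD, cut at about 32% in these data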;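 also: peak over basal fluorescence ratio per well then scaled between controls; 0% = DMSO wells and 100% = acetylcholine at EC100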
CHRM4 PAM = human M4 muscarinic receptor positive allosteric modulators, primary screen, CHO-K1 cells, Fluo-8 calcium fluorescence; 360,000 compounds, 0.4% hits; CHO-K1 hM4/Gqi5, ACh EC20; 0% = ACh EC20, 100% = maximal ACh; activation, % at 3 µM; AID 624126, 2012; Muscarinic acetylcholine receptor M4 (Homo sapiens), P08173;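 active = activation above its plate's cutoff, the mean activation of sample wells plus 3 SD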
Numbers without * were called inactive.

How did Nc1c(Br)cc2oc(-c3ccccc3)nc2c1Br do in these assays?
CHRM4 antagonist: -7.0; CHRM5 antagonist: -11.0; CHRM5 agonist: -1.9; CHRM5 PAM: 1.8; CHRM4 agonist: 0.3; CHRM4 PAM: 20.5

Results for CCCN1C(=O)/C(=C/c2ccc(N3CCCC3)c(C)c2)NC1=S ?
CHRM4 antagonist: 53.5*; CHRM5 antagonist: 62.2*; CHRM5 agonist: 69.4*; CHRM5 PAM: -45.9; CHRM4 agonist: 77.0*; CHRM4 PAM: -19.0

How did CC(C)C(OC(=O)c1nsc(Cl)c1Cl)C(=O)NCc1ccccc1 (stereo unspecified) do in these assays?
CHRM4 antagonist: 3.7; CHRM5 antagonist: 4.2; CHRM5 agonist: -7.3; CHRM5 PAM: 1.2; CHRM4 agonist: 0.1; CHRM4 PAM: 1.4

Results for CN(C)CCOC1c2ccccc2CSc2ccccc21 (stereo unspecified) ?
CHRM4 antagonist: 97.8*; CHRM5 antagonist: 99.2*; CHRM5 agonist: -19.1; CHRM5 PAM: -28.1; CHRM4 agonist: 1.4; CHRM4 PAM: -16.2

What do the screens show for `CC[C@H](C)Cc1cn([C@@H](CCCCNC(=O)OC(C)(C)C)C(=O)NCCCCCCCCCCC(=O)N2CCN(C(=O)OC(C)(C)C)CC2)nn1`?
CHRM4 antagonist: 28.2*; CHRM5 antagonist: 9.3; CHRM5 agonist: -2.0; CHRM5 PAM: -20.9; CHRM4 agonist: 24.6; CHRM4 PAM: -14.9

How did Cc1sc2nc(C3CC3)nc(N3CCN(C(=O)c4ccccc4F)CC3)c2c1C do in these assays?
CHRM4 antagonist: 4.7; CHRM5 antagonist: 9.4; CHRM5 agonist: -4.8; CHRM5 PAM: 3.0; CHRM4 agonist: 2.7; CHRM4 PAM: -3.6

Results for CC1CC(=O)N(CC(=O)Nc2ccc(F)cc2F)c2ccccc2S1(=O)=O (stereo unspecified) ?
CHRM4 antagonist: 7.0; CHRM5 antagonist: -12.1; CHRM5 agonist: -1.4; CHRM5 PAM: -1.8; CHRM4 agonist: 0.1; CHRM4 PAM: -3.3

What do the screens show for `CNCCCN1c2ccccc2CCc2ccccc21`?
CHRM4 antagonist: 36.1*; CHRM5 antagonist: 84.6*; CHRM5 agonist: 1.0; CHRM5 PAM: -18.7; CHRM4 agonist: 10.1; CHRM4 PAM: -18.7

How did COc1ccc([C@H]2C(C#N)=C([S-])N[C@](C)(O)[C@@H]2[n+]2ccccc2)cc1 do in these assays?
CHRM4 antagonist: 40.4*; CHRM5 antagonist: -3.6; CHRM5 agonist: -18.4; CHRM5 PAM: -19.1; CHRM4 agonist: 1.3; CHRM4 PAM: -15.5

What do the screens show for `O=C(Nc1cccnc1)c1cc(Br)c(Br)s1`?
CHRM4 antagonist: -28.5; CHRM5 antagonist: 4.3; CHRM5 agonist: 26.4*; CHRM5 PAM: -13.5; CHRM4 agonist: 25.7; CHRM4 PAM: 5.7

How did CC(=O)Nc1ccc(S(=O)(=O)N(C)CC(=O)OCC(=O)Nc2cccnc2Cl)cc1 do in these assays?
CHRM4 antagonist: 26.9*; CHRM5 antagonist: 4.9; CHRM5 agonist: 4.0; CHRM5 PAM: -1.1; CHRM4 agonist: 0.9; CHRM4 PAM: 43.1*

How did CC(=O)Nc1ccc(Nc2ccccc2)cc1 do in these assays?
CHRM4 antagonist: -4.3; CHRM5 antagonist: -2.0; CHRM5 agonist: 0.6; CHRM5 PAM: 3.1; CHRM4 agonist: 1.5; CHRM4 PAM: 14.8

How did N#CCc1cnc2ccccc2n1 do in these assays?
CHRM4 antagonist: -3.5; CHRM5 antagonist: -4.8; CHRM5 agonist: 0.1; CHRM5 PAM: 2.9; CHRM4 agonist: 2.4; CHRM4 PAM: 3.8

What do the screens show for `O=C(N/N=C\c1cn(-c2ccccc2)nc1-c1ccccc1)c1ccc(Br)o1`?
CHRM4 antagonist: 27.1*; CHRM5 antagonist: 13.9; CHRM5 agonist: -3.5; CHRM5 PAM: -9.3; CHRM4 agonist: 9.3; CHRM4 PAM: 26.8

Results for CC(C)c1ccc(NC2CCCN(C(=O)CCN3CCCC3=O)C2)cc1 (stereo unspecified) ?
CHRM4 antagonist: -2.4; CHRM5 antagonist: 0.9; CHRM5 agonist: -1.1; CHRM5 PAM: 3.6; CHRM4 agonist: 1.0; CHRM4 PAM: -2.6

What do the screens show for `C=CCC[C@H](Cc1ccc(F)cc1)C(=O)OC[C@@H](Cc1c[nH]c2ccccc12)NC(=O)[C@H](CC=C)CC(=O)N(CCO)Cc1ccccc1`?
CHRM4 antagonist: 45.4*; CHRM5 antagonist: 14.7; CHRM5 agonist: 2.5; CHRM5 PAM: -14.7; CHRM4 agonist: 9.9; CHRM4 PAM: -2.7

What do the screens show for `COc1ccc(S(=O)(=O)N2CCCCC2)cc1NC(=O)CN(C)C1CCCCC1`?
CHRM4 antagonist: -8.7; CHRM5 antagonist: 4.1; CHRM5 agonist: -6.8; CHRM5 PAM: 3.1; CHRM4 agonist: 3.3; CHRM4 PAM: 4.2

Results for COc1cccc(/C=C2\CCC(C3CCCC3)C2=O)c1 (stereo unspecified) ?
CHRM4 antagonist: -2.1; CHRM5 antagonist: -5.6; CHRM5 agonist: -1.5; CHRM5 PAM: 4.0; CHRM4 agonist: 1.1; CHRM4 PAM: -0.8

How did Cc1cc(C(=O)Nc2ccc(S(=O)(=O)Nc3onc(C)c3C)cc2)c(C)o1 do in these assays?
CHRM4 antagonist: -4.7; CHRM5 antagonist: -11.2; CHRM5 agonist: 2.6; CHRM5 PAM: 6.2; CHRM4 agonist: -0.2; CHRM4 PAM: 6.3

How did CC1CCC(C(C)C)C(OCC[N+](C)(C)C)C1 (stereo unspecified) do in these assays?
CHRM4 antagonist: 98.9*; CHRM5 antagonist: 99.5*; CHRM5 agonist: -7.5; CHRM5 PAM: -19.5; CHRM4 agonist: 1.4; CHRM4 PAM: -36.3

Results for C[C@H]1CN([C@@H](C)CO)C(=O)CCCn2nncc2CO[C@H]1CN(C)S(=O)(=O)c1ccc(F)cc1 ?
CHRM4 antagonist: 3.1; CHRM5 antagonist: 6.2; CHRM5 agonist: 1.2; CHRM5 PAM: -3.0; CHRM4 agonist: 0.2; CHRM4 PAM: 1.3

What do the screens show for `CCOC(=O)N1CCC(N2C(=O)c3ccc(C(=O)NCc4ccc(F)cc4)cc3C2=O)CC1`?
CHRM4 antagonist: -2.9; CHRM5 antagonist: -0.1; CHRM5 agonist: 1.8; CHRM5 PAM: -1.9; CHRM4 agonist: 1.1; CHRM4 PAM: 2.6

Results for C#CCNC(=O)c1cc2c(Br)ccc(Br)c2nc1N ?
CHRM4 antagonist: -18.4; CHRM5 antagonist: -1.6; CHRM5 agonist: -1.2; CHRM5 PAM: -2.6; CHRM4 agonist: 0.8; CHRM4 PAM: 8.7

How did CC(C)N(Cc1nccn1C)C(=O)c1cc(COc2ccc(F)cc2Cl)on1 do in these assays?
CHRM4 antagonist: 0.2; CHRM5 antagonist: 30.8*; CHRM5 agonist: -5.1; CHRM5 PAM: -8.7; CHRM4 agonist: 4.0; CHRM4 PAM: -7.3

What do the screens show for `CO/N=C/C(C#N)=C/c1ccc(OC)c(OC)c1`?
CHRM4 antagonist: -4.8; CHRM5 antagonist: -1.9; CHRM5 agonist: -10.4; CHRM5 PAM: -0.9; CHRM4 agonist: -0.5; CHRM4 PAM: 19.6*
